Test results taken from ChEMBL document CHEMBL1148428, “Carbazolothiophene-2-carboxylic acid derivatives as endothelin receptor antagonists” (Bioorg Med Chem Lett, 2004).
Non-standard residues stand in square brackets, D forms with d. Residues, ends and D or L forms follow the SMILES beside them.

system: not listed separately; test: Evaluated for inhibition of ET-1 induced Calcium channel [Ca+2]i in CHO-K1 cells transfected with the rat ETA-expression plasmid DNA; type: functional, cell-based
How it was run: (§1)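 Rat ETA receptor plasmid transfected into CHO-K1 cells by lipofection. Cells preloaded with fura-2 AM, then stimulated with ET-1 at 10^-7 M. The rise in [Ca2+]i was read ratiometrically, with excitation at 340/380 nm and emission at 510 nm. The ET-1 response alone was set as 100%, and inhibition by compounds is expressed relative to it.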

Which IC50 does the source give for `CC1(c2ccc(O)cc2)c2cc(C(=O)O)sc2C(=O)c2c1c1ccccc1n2Cc1ccccc1` (configuration not stated) here?
The IC50 was ~10 nM.

system: not listed separately; test: Evaluated for inhibition of ET-1 induced Calcium channel [Ca+2]i in CHO-K1 cells transfected with the rat ETA-expression plasmid DNA at 10 nM; type: functional; how it was run: as §1

For `CCCOc1ccc2c(c1)[C@@H](c1ccc(OC)cc1OCC(=O)O)[C@H](C(=O)O)[C@H]2c1ccc2c(c1)OCO2` [SB-209670], which inhibition at 0.01 µM is on record?
The inhibition at 0.01 µM was ~85%.

system: not listed separately; test: Evaluated for inhibition of ET-1 induced Calcium channel [Ca+2]i in CHO-K1 cells transfected with the rat ETA-expression plasmid DNA at 10E-6M; type: functional; how it was run: as §1

Which inhibition at 1 µM does the source give for `CC(C)C[C@@H]1NC(=O)[C@@H](C(C)C)NC(=O)[C@@H]2CCCN2C(=O)[C@@H](CC(=O)O)NC(=O)[C@@H](Cc2c[nH]c3ccccc23)NC1=O` [BQ-123] (cyclo(L[dW][dD]P[dV])) here?
The inhibition at 1 µM was ~60%.

For `Cn1c2c(c3ccccc31)C(C)(c1cccc(CCCC(=O)O)c1)c1cc(C(=O)O)sc1C2=O` (configuration not stated), which inhibition at 1 µM is on record?
Its inhibition at 1 µM is > 75%.

Which inhibition at 1 µM does the source give for `CC1(c2ccc(O)cc2)c2cc(C(=O)O)sc2C(=O)c2c1c1ccccc1n2Cc1ccccc1` (configuration not stated) here?
Its inhibition at 1 µM is > 75%.

Which inhibition at 1 µM does the source give for `Cn1c2c(c3ccccc31)C(C)(c1ccc(OCC(=O)O)cc1)c1cc(C(=O)O)sc1C2=O` (configuration not stated) here?
Its inhibition at 1 µM is > 75%.

Which inhibition at 1 µM does the source give for `Cn1c2c(c3ccccc31)C(C)(c1cccc(CC(=O)O)c1)c1cc(C(=O)O)sc1C2=O` (configuration not stated) here?
Its inhibition at 1 µM is > 75%.

For `Cn1c2c(c3ccccc31)C(C)(c1ccc(OCCCC(=O)O)cc1)c1cc(C(=O)O)sc1C2=O` (configuration not stated), which inhibition at 1 µM is on record?
Its inhibition at 1 µM is > 75%.

system: CHO-K1; test: Evaluated for inhibition of ET-1 induced Calcium channel [Ca+2]i in CHO-K1 cells transfected with the rat ETA-expression plasmid DNA at 10E-6M; Low inhibition; type: functional, cell-based; how it was run: as §1

Which inhibition does the source give for `COc1ccc(Cn2c3c(c4ccccc42)C(C)(c2ccccc2)c2cc(C(=O)O)sc2C3=O)cc1` (configuration not stated) here?
The inhibition was “Weak inhibition”.

With `CC1(c2ccccc2)c2cc(C(=O)O)sc2C(=O)c2c1c1ccccc1n2Cc1ccc(O)cc1` (configuration not stated) as the compound, how does the inhibition read?
The inhibition was “Weak inhibition”.

Which inhibition does the source give for `CC1(c2ccccc2)c2cc(C(=O)O)sc2C(=O)c2c1c1ccccc1n2Cc1ccc(OCC(=O)O)cc1` (configuration not stated) here?
Its inhibition is “Weak inhibition”.

Which inhibition does the source give for `COc1ccc(C2(C)c3cc(C(=O)O)sc3C(=O)c3c2c2ccccc2n3Cc2ccccc2)cc1` (configuration not stated) here?
The inhibition was “Weak inhibition”.

With `CC1(c2cccc(CC(=O)O)c2)c2cc(C(=O)O)sc2C(=O)c2c1c1ccccc1n2Cc1ccccc1` (configuration not stated) as the compound, how does the inhibition read?
The inhibition was “Weak inhibition”.

Which inhibition does the source give for `COc1cccc(C2(C)c3cc(C(=O)O)sc3C(=O)c3c2c2ccccc2n3Cc2ccccc2)c1` (configuration not stated) here?
The inhibition was “Weak inhibition”.

system: not listed separately; test: Evaluated for inhibition of ET-1 induced Calcium channel [Ca+2]i in CHO-K1 cells transfected with the rat ETA-expression plasmid DNA at 10E-6M; range- 50-70%; type: functional; how it was run: as §1

With `CC1(c2ccc(OCC(=O)O)cc2)c2cc(C(=O)O)sc2C(=O)c2c1c1ccccc1n2Cc1ccccc1` (configuration not stated) as the compound, how does the inhibition at 1 µM read?
The inhibition at 1 µM was < 70%.

For `CC1(c2cccc(O)c2)c2cc(C(=O)O)sc2C(=O)c2c1c1ccccc1n2Cc1ccccc1` (configuration not stated), which inhibition at 1 µM is on record?
The inhibition at 1 µM was < 70%.

With `COc1cccc(C2(C)c3cc(C(=O)O)sc3C(=O)c3c2c2ccccc2n3C)c1` (configuration not stated) as the compound, how does the inhibition at 1 µM read?
The inhibition at 1 µM was < 70%.
